Shown are actives, neighbours in structure and some others; about 4.8% of the full set was active somewhere.
HSF1 inh: HSF1 inhibition. NIH3T3-HGL HSE-luciferase, MG132-induced, luminescence 8 h; active compounds read low. activity change, negative = inhibition, % at 7.5 µM (by protocol). 300,000 compounds, 0.77% hits. AID 2098;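 active = more than half of replicate wells show activity change below -50%, luminescence cut by over half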;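 note: luciferase reports HSF-1 transcriptional activity via heat shock element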
697 NFkB inh: inhibitors of the PMA/ionomycin-induced NF-kB reporter in 697 B cells; 697 B-cell NF-kB luciferase reporter, 16 h; inhibition, % at 4 µM; 330,000 compounds, 0.33% hits; AID 435022; in the data active = inhibition above about 35%
Jurkat NFkB inh: inhibitors of the PMA/ionomycin-induced NF-kB reporter in Jurkat cells; PMA/ionomycin-induced NF-kB luciferase reporter, luminescence; inhibition, % at 4 µM; 330,000 compounds, 0.53% hits; in the data active = inhibition above about 50%
HSF1 activator: increases HSF-1 driven luciferase reporter signal | NIH3T3-HGL HSF-1 luciferase reporter, MG132, 8 h; 100% = twice DMSO control signal | 300,000 compounds, 1.7% hits | activation, % at 9 µM;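 active = mean replicate activation of at least 50% with a set share of replicates each reaching 50%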
T cruzi inh: blocks replication of Trypanosoma cruzi | T. cruzi beta-gal in NIH3T3, luminescence, 90 h | inhibition, % (concentration not given with the values) | 300,000 compounds, 1.4% hits | AID 1885;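 active = mean inhibition across valid replicates above about 55%, limit read from the data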;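 note: signal also drops with host cell toxicity which is not excluded here; higher percent means less beta-gal luminescence so fewer parasites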
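Assay system: NIH/3T3 host cells with β-galactosidase reporter T. cruzi; input: 5,000 host fibroblasts per well; compound: single 50 nL compound addition per well in DMSO; timing: ≥90 h infection period, 3 h prior cell attachment; measured by: GalScreen β-gal luminescence, detergent lysis, 60 min; evaluation: percent inhibition of parasite-derived β-gal signal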
GPR7 antagonist: human neuropeptides B/W receptor 1 antagonism; AID 1861; P48145; 290,000 compounds, 1.1% hits; inhibition, % at 4.4 µM; GPR7-expressing cells, fluorescence antagonist assay; in the data active = inhibition above about 16%, passing the limit was not always enough;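 note: cells stimulated with the agonist NPW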
Target sequence (P48145 whole entry, looked up): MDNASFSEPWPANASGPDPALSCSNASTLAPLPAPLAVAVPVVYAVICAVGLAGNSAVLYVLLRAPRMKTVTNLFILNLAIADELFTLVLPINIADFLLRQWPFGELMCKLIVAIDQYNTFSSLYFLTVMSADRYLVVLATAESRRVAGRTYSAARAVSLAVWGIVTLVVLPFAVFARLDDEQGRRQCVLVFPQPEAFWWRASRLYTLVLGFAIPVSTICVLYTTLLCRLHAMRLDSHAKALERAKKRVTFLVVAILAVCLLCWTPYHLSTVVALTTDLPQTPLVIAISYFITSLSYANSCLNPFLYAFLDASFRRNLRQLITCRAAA
A number is an active result; n = inactive; x = not tested or not shown.

SMILES	HSF1 inh	697 NFkB inh	Jurkat NFkB inh	HSF1 activator	T cruzi inh	GPR7 antagonist
c1ccc2c(c1)Cc1cc(CN3CCOCC3)ccc1-2	n	n	n	56.4	n	n
CCOC(=O)c1c(NC(=O)c2cccs2)sc2c1CCN(C(=O)OCC)C2	n	n	n	71.3	n	n
CCc1cccc(NC(=O)c2sc3nc4n(c(=O)c3c2C)CCC4)c1	n	n	n	55	n	n
Cc1cc(Cl)c(OCCCNCc2ccccc2)c(Br)c1	n	n	n	n	56.2	n
O=C(CCN1CCCCC1c1cccnc1)NCc1ccccc1 (stereo not given)	n	n	n	n	n	n
Cc1cc(Nc2nc3ccccc3[nH]c2=O)n(-c2ccccc2)n1	x	n	n	x	x	n
Cc1cccc(OCC(=O)NS(=O)(=O)c2ccc(Br)cc2)c1	n	n	n	n	n	n
CC1CN(CCCCOc2cccc(Oc3ccccc3)c2)CC(C)O1 (stereo not given)	n	n	n	n	56	n
COc1ccccc1N1CCN(C(=O)c2cccc(S(=O)(=O)NCc3cccnc3)c2)CC1	x	n	n	x	x	x
COc1cccc(NC(=S)N(CCCN2CCOCC2)Cc2cn(C)c3ccccc23)c1	n	n	n	n	n	n
C/C=C\C(=O)Nc1cccc(C2=NOC3(C2)C[C@@H](C(N)=O)N(C(=O)CC(c2ccccc2)c2ccccc2)C3)c1 (stereo not given in full)	n	n	n	n	n	x
CC(Oc1ccc2c(c1)c1ccnc3c4ccccc4c(=O)n2c13)C(=O)NCCN1CCOCC1 (stereo not given)	n	n	n	n	n	n
CCOC(=O)c1ccc(NC(=S)NN2CCN(C)CC2)cc1	n	n	n	n	57.5	n
Cc1ccc(S(=O)(=O)N2C[C@@H]3CCCC[C@@H]3[C@@H](C)[C@H]2CC(=O)c2ccccc2)cc1	x	n	x	x	x	x
C/C(CC(=O)Nc1ccc2ccccc2c1)=N\NC(=O)c1cnccn1	n	n	n	73.8	n	n
Cc1cc(O)c(-c2cc(O)c(C)cc2O)cc1O	n	n	n	n	55	n
O=C(c1ccc(S(=O)(=O)Nc2ccccc2F)cc1)N1CCCC1	x	n	n	x	x	x
C/C(=N\O)C1CCCCC1	-57	n	n	n	n	n
CCOc1ccc(CCNC(=O)COC(=O)COc2ccc(Br)cc2)cc1OCC	n	n	n	n	n	n
COC(=O)C1=C(C(=O)OC)[C@@H]2N(C)c3ccccc3[C@@]23C[C@@H](CO)N(C(=O)C2CCC2)C3=N1	n	n	n	n	n	x
O=[N+]([O-])c1ccc(Sc2cccc[n+]2[O-])c2nonc12	n	x	x	x	n	20
COc1ccc(-n2nc3cc(N)c(Br)cc3n2)cc1	n	n	n	n	n	n
Cc1cccc(N2CCN(Cc3nc(-c4ccccc4Cl)oc3C)CC2)n1	-60	n	n	n	n	n
CCc1ccc(C2NC(=S)NC3=C2C(=O)N(c2ccccc2OC)C(c2ccc(CC)cc2)N3)cc1 (stereo not given)	n	n	n	n	n	n
O=C(Nc1ccc2c(c1)OCCO2)N1CCN(c2ccccc2)CC1	-57	n	n	n	n	n
SMILES	HSF1 inh	697 NFkB inh	Jurkat NFkB inh	HSF1 activator	T cruzi inh	GPR7 antagonist
Cc1ccc(/C=C/C(=O)N2CC(C)CC(C)C2)o1 (stereo not given)	n	n	n	51	n	n
O=C(Cc1ccccc1)Nc1cccc(N2C(=O)C=CC2=O)c1	-62	x	x	n	n	n
Cc1ccc(S(=O)(=O)N2CCCc3cc(NC(=O)c4c(F)cccc4F)ccc32)cc1	n	n	n	n	n	n
CCOC(=O)c1nnn(-c2nonc2-n2cccc2)c1-c1cccc([N+](=O)[O-])c1	n	n	n	n	n	n
O=C(Nc1nc2c(s1)CCCC2)c1ccc(S(=O)(=O)N2CCCc3ccccc32)cc1	n	n	n	n	60.3	n
Cc1sc2nc(CSc3nc4ccccc4c(=O)n3CCCN3CCOCC3)[nH]c(=O)c2c1C	n	n	n	61	n	n
CN(CC1CCCO1)S(=O)(=O)c1ccc(C(=O)Nc2ccc3c(c2)OCO3)cc1 (stereo not given)	n	n	n	n	n	n
CC(=O)c1cccc(NC(=S)NC(=O)c2ccc(C)cc2)c1	n	n	n	n	n	n
O=Cc1cn(-c2ccccc2)nc1-c1cc2cc(O)ccc2oc1=O	n	n	n	n	n	n
CC(C)[C@H](NC(=O)OC(C)(C)C)c1nnc(SCC(=O)Nc2ccc(Br)cc2)o1	n	n	n	84.1	n	n
Clc1cccc(Nc2ncnc3c2cnn3-c2ccccc2)c1	n	n	n	n	n	x
COc1cccc(CN(C(=O)COc2ccc(Cl)cc2)C2CCS(=O)(=O)C2)c1 (stereo not given)	n	n	n	n	n	n
COc1ccc(N2Cc3ccccc3C2=O)cc1	n	n	n	54	n	n
CCOc1cc(CNc2ccc3c(c2)OCCO3)cc(Br)c1OCC	-82	n	n	n	n	n
COc1ccc(C(=O)NNC(=O)c2ccc(C)cc2)cc1S(=O)(=O)N1CCCC1	n	n	n	n	n	n
Cc1ccc(S(=O)(=O)N2CCN(C)CC2c2ccccc2)cc1 (stereo not given)	x	n	n	x	x	x
C=CCC[C@H](Cc1ccc(F)cc1)C(=O)OC[C@@H](NC(=O)[C@H](CC=C)CC(=O)NCCO)C(C)(C)C	x	n	n	x	x	x
O=C(N/N=C/C(Br)=C/c1ccccc1)c1cccnc1	n	n	n	82	n	n
CN(C)c1ccc(C2CNC(c3ccc(Cl)c([N+](=O)[O-])c3)c3[nH]c4ccccc4c32)cc1 (stereo not given)	n	n	n	n	57.4	n
COc1ccccc1-n1c(-c2ccccc2)c[nH]c1=S	n	x	x	n	n	n
CCN1C[C@@H]2[C@@H]3C(=O)N(Cc4ccccc4)C(=O)[C@@H]3[C@](C)(C(=O)OC)N2C1=NC	x	n	x	x	x	x
Cc1cc(C)cc(Nc2ccc([N+](=O)[O-])nc2[N+](=O)[O-])c1	n	n	n	n	67.2	n
CCS(=O)(=O)c1ncc(Cl)c(C(=O)Nc2ccccc2OC)n1	n	n	n	490	n	n
CN1CCN(c2nc(N3CCN(c4ccccc4)CC3)ncc2F)CC1	n	n	n	n	57	n
Cc1cc(C)c2c(c1)c1nnc(SCCN3CCCCC3)nc1n2C	n	n	n	n	n	n
SMILES	HSF1 inh	697 NFkB inh	Jurkat NFkB inh	HSF1 activator	T cruzi inh	GPR7 antagonist
CCn1c(Cc2ccccc2)nnc1SCC(=O)Nc1ccccc1O	n	n	n	51	n	n
CCC(c1nnnn1CS(=O)(=O)c1ccc(C)cc1)N1CCN(c2nc3ccccc3s2)CC1 (stereo not given)	n	n	n	n	75	n
COc1ccc(C2CC(=O)C3=C(C2)Nc2ncnn2C3c2ccccc2C)cc1 (stereo not given)	n	n	n	n	n	n
C[C@@H]1COC(=O)[C@@H](CC(=O)OC(C)(C)C)C/C=C\C[C@H](CC(=O)NCCO)C(=O)N1	x	n	n	x	x	x
Nc1ccc(Sc2ccccc2)nc1	n	n	n	n	n	x
Cc1ccc(C(=O)O/N=C(\c2ccccc2)c2ccncc2)cc1	n	n	n	n	n	n
Cc1ccc2cc(/C=C/C(=O)c3ccco3)c(Cl)nc2c1	n	n	n	119.3	n	n
Nc1nccnc1C(=O)OCC(=O)c1ccc[nH]1	n	n	n	n	n	x
COc1ccc(N(CC(=O)Nc2nccs2)S(=O)(=O)c2c(C)[nH]c(=O)[nH]c2=O)cc1	n	n	n	n	n	n

Screens: PubChem, several laboratories
